Test results published in ChEMBL document CHEMBL1126705, “16 beta-([18F]fluoro)estrogens: systematic investigation of a new series of fluorine-18-labeled estrogens as potential imaging agents for estrogen-receptor-positive breast tumors” (J Med Chem, 1993).

Legend:
Rattus norvegicus [1] = experiment: Tested in vivo for the biodistribution in rat uterus/muscle after 3 hours following an intravenous dose of 100 microCi of drug in 10%ethanol saline; assay type: ADME, organism-based, Muscle tissue
Method in brief: (§1)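 Female Sprague-Dawley rats, 25 days old (~40–53 g), ether-anesthetized, given the 18F-labeled estrogen iv via femoral vein in 10% ethanol saline. […] Others were sacrificed by decapitation at 1 or 3 h. Blood and organs were excised, weighed and gamma counted as % injected dose/g, mean ± SD, typically n = 5 (4–6).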

Rattus norvegicus [2] = experiment: Tested in vivo for the biodistribution in rat uterus/muscle at 1 hour after intravenous dose of 100 microCi of drug in 10%ethanol saline; assay type: ADME, organism-based, Muscle tissue; method in brief: as §1
Rattus norvegicus [3] = experiment: Tested in vivo for the biodistribution in rat uterus/muscle at 1 hour after intravenous dose of 100 microCi of the drug and 15 ug of estradiol; assay type: ADME, organism-based, Muscle tissue; method in brief: as §1
Rattus norvegicus [4] = experiment: Tested in vivo for the biodistribution in blood of female rat after 3 hours following an intravenous dose of 100 microCi of drug in 10%ethanol saline; assay type: ADME, organism-based
Method in brief: (§2)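 Ether-anesthetized 25-day-old female Sprague-Dawley rats (~40–53 g) got the [18F] tracer in 10% ethanol saline via femoral vein. Rats were decapitated at 1 or 3 h, and blood and organs were weighed and gamma-counted. Values are % injected dose/g as mean ± SD, n = 5 per time point.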

Rattus norvegicus [5] = experiment: Tested in vivo for the biodistribution in blood of female rat at 1 hour after intravenous dose of 100 microCi of drug in 10%ethanol saline; assay type: ADME, organism-based; method in brief: as §2
Rattus norvegicus [6] = experiment: Tested in vivo for the biodistribution in blood of female rat at 1 hour after intravenous dose of 100 microCi of the drug and 15 u g of estradiol; assay type: ADME, organism-based
Rattus norvegicus [7] = experiment: Tested in vivo for the biodistribution in rat bone at 1 hour after intravenous dose of 100 microCi of drug in 10%ethanol saline; assay type: ADME, organism-based, Bone element; method in brief: as §2
Rattus norvegicus [8] = experiment: Tested in vivo for the biodistribution in rat bone at 1 hour after intravenous dose of 100 microCi of the drug and 15 ug of estradiol; assay type: ADME, organism-based, Bone element
Rattus norvegicus [9] = experiment: Tested in vivo for the biodistribution in rat fat after 3 hours following an intravenous dose of 100 microCi of drug in 10%ethanol saline; assay type: ADME, organism-based, Adipose tissue; method in brief: as §2
Rattus norvegicus [10] = experiment: Tested in vivo for the biodistribution in rat fat at 1 hour after intravenous dose of 100 microCi of drug in 10%ethanol saline; assay type: ADME, organism-based, Adipose tissue; method in brief: as §2
Rattus norvegicus [11] = experiment: Tested in vivo for the biodistribution in rat ovaries at 1 hour after intravenous dose of 100 microCi of drug in 10%ethanol saline; assay type: ADME, organism-based, Female gonad
Method in brief: (§3)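 Immature (25-day-old) female Sprague-Dawley rats, ether-anesthetized, given the fluorine-18-labeled estrogen by femoral vein injection in 10% ethanol saline. […] Other groups were killed by decapitation at 1 or 3 h. Blood and organs were weighed and gamma-counted. Data are % injected dose/g, mean ± SD, typically n = 5 per group.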

Rattus norvegicus [12] = experiment: Tested in vivo for the biodistribution in rat ovaries at 1 hour after intravenous dose of 100 microCi of the drug and 15 ug of estradiol; assay type: ADME, organism-based, Female gonad; method in brief: as §3
Rattus norvegicus [13] = experiment: Tested in vivo for the biodistribution in rat muscle at 1 hour after intravenous dose of 100 microCi of drug in 10%ethanol saline; assay type: ADME, organism-based, Muscle tissue; method in brief: as §3
Rattus norvegicus [14] = experiment: Tested in vivo for the biodistribution in rat muscle at 1 hour after intravenous dose of 100 microCi of the drug and 15 ug of estradiol; assay type: ADME, organism-based, Muscle tissue; method in brief: as §3
Rattus norvegicus [15] = experiment: Tested in vivo for the biodistribution in rat ovaries after 3 hours following an intravenous dose of 100 microCi of drug in 10%ethanol saline; assay type: ADME, organism-based, Female gonad; method in brief: as §3
Rattus norvegicus [16] = experiment: Tested in vivo for the biodistribution in rat fat at 1 hour after intravenous dose of 100 microCi of the drug and 15 ug of estradiol; assay type: ADME, organism-based, Adipose tissue
Rattus norvegicus [17] = experiment: Tested in vivo for the biodistribution in rat uterus after 3 hours following an intravenous dose of 100 microCi of drug in 10%ethanol saline; assay type: ADME, organism-based; method in brief: as §3
Rattus norvegicus [18] = experiment: Tested in vivo for the biodistribution in rat uterus at 1 hour after intravenous dose of 100 microCi of drug in 10%ethanol saline; assay type: ADME, organism-based; method in brief: as §3
Rattus norvegicus [19] = experiment: Tested in vivo for the biodistribution in rat uterus at 1 hour after intravenous dose of 100 microCi of the drug and 15 micro g of estradiol; assay type: ADME, organism-based; method in brief: as §3
Rattus norvegicus [20] = experiment: Tested in vivo for the biodistribution in rat uterus/blood after 3 hours following an intravenous dose of 100 microCi of drug in 10%ethanol saline; assay type: ADME, organism-based; method in brief: as §1
Rattus norvegicus [21] = experiment: Tested in vivo for the biodistribution in rat uterus/blood at 1 hour after intravenous dose of 100 microCi of drug in 10%ethanol saline; assay type: ADME, organism-based; method in brief: as §1
Rattus norvegicus [22] = experiment: Tested in vivo for the biodistribution in rat uterus/blood at 1 hour after intravenous dose of 100 microCi of the drug and 15 ug of estradiol; assay type: ADME, organism-based; method in brief: as §1
Rattus norvegicus [23] = experiment: Tested in vivo for the biodistribution in rat bone after 3 hours following an intravenous dose of 100 microCi of drug in 10%ethanol saline; assay type: ADME, organism-based, Bone element; method in brief: as §2
Rattus norvegicus [24] = experiment: Tested in vivo for the biodistribution in rat kidney after 3 hours following an intravenous dose of 100 microCi of drug in 10%ethanol saline; assay type: ADME, organism-based; method in brief: as §2
Rattus norvegicus [25] = experiment: Tested in vivo for the biodistribution in rat kidney at 1 hour after intravenous dose of 100 microCi of the drug and 15 u g of estradiol; assay type: ADME, organism-based
Rattus norvegicus [26] = experiment: Tested in vivo for the biodistribution in rat liver after 3 hours following an intravenous dose of 100 microCi of drug in 10%ethanol saline; assay type: ADME, organism-based; method in brief: as §3
Rattus norvegicus [27] = experiment: Tested in vivo for the biodistribution in rat liver at 1 hour after intravenous dose of 100 microCi of drug in 10%ethanol saline; assay type: ADME, organism-based; method in brief: as §3
Rattus norvegicus [28] = experiment: Tested in vivo for the biodistribution in rat liver at 1 hour after intravenous dose of 100 microCi of the drug and 15 u g of estradiol; assay type: ADME, organism-based; method in brief: as §3
Rattus norvegicus [29] = experiment: Tested in vivo for the biodistribution in rat muscle after 3 hours following an intravenous dose of 100 microCi of drug in 10%ethanol saline; assay type: ADME, organism-based, Muscle tissue; method in brief: as §3
[30] = Partition coefficient (logP); assay type: physicochemical; conditions: octanol/water
Method in brief: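 Octanol/water log P estimated from log k'w measured by reversed-phase HPLC (Minick method) on a C8 silica column.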

[31] = target: T1, Alpha-fetoprotein (Rattus norvegicus) (UniProt P02773); experiment: Relative binding affinity for Alphafetoprotein
T1 sequence (whole entry): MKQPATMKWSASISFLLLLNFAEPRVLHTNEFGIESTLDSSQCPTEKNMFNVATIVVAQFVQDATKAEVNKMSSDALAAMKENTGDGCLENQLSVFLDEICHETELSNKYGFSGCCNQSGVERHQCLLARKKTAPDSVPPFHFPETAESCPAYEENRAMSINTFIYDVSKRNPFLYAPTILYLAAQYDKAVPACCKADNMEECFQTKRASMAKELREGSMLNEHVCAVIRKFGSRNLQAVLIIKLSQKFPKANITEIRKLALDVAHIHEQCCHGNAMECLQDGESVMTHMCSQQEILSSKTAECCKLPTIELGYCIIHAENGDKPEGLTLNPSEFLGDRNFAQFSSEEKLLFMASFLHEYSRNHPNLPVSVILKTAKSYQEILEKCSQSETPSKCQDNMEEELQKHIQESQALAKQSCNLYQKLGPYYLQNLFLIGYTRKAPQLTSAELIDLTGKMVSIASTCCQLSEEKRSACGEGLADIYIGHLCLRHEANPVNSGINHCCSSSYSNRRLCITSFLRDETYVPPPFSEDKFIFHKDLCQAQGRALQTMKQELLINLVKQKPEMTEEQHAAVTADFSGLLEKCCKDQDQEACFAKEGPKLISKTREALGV

[32] = target: T2, Sex hormone-binding globulin (Homo sapiens) (UniProt P04278); experiment: Relative binding affinity against sex steroid binding protein (SBP)
T2 sequence (whole entry): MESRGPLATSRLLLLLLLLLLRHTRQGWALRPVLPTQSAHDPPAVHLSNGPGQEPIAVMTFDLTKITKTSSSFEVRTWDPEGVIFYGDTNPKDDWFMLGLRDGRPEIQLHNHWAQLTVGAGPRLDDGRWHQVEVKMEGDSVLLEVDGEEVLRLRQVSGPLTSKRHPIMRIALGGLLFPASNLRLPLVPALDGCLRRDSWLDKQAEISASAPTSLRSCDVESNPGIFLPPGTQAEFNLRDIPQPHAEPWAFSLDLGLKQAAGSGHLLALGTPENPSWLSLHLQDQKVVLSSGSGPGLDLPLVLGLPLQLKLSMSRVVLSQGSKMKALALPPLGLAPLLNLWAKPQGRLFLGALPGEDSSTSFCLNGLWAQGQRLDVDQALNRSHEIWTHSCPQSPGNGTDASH

Rattus norvegicus [33] = experiment: Tested in vivo for the biodistribution in rat kidney at 1 hour after intravenous dose of 100 microCi of drug in 10%ethanol saline; assay type: ADME, organism-based; method in brief: as §2
[34] = target: T3, Estrogen receptor (Rattus norvegicus) (UniProt P06211+Q62986)
[35] = target: T3, Estrogen receptor (Rattus norvegicus); remark: listed apart in the source

C#C[C@]1(O)[C@@H](F)C[C@H]2[C@@H]3CCc4cc(O)ccc4[C@H]3CC[C@@]21C
Injected (Rattus norvegicus [1]): 32.37% | Injected (Rattus norvegicus [2]): 24.42% | Injected (Rattus norvegicus [3]): 2.424% | Injected (Rattus norvegicus [4]): 0.358% | Injected (Rattus norvegicus [5]): 0.449% | Injected (Rattus norvegicus [6]): 0.576% | Injected (Rattus norvegicus [7]): 0.608% | Injected (Rattus norvegicus [8]): 0.635% | Injected (Rattus norvegicus [9]): 0.122% | Injected (Rattus norvegicus [10]): 0.337% | Injected (Rattus norvegicus [11]): 2.159% | Injected (Rattus norvegicus [12]): 0.863% | Injected (Rattus norvegicus [13]): 0.307% | Injected (Rattus norvegicus [14]): 0.22% | Injected (Rattus norvegicus [15]): 1.274% | Injected (Rattus norvegicus [16]): 0.206% | Injected (Rattus norvegicus [17]): 4.31% | Injected (Rattus norvegicus [18]): 7.466% | Injected (Rattus norvegicus [19]): 0.533% | Injected (Rattus norvegicus [20]): 12.21% | Injected (Rattus norvegicus [21]): 16.87% | Injected (Rattus norvegicus [22]): 0.92% | Injected (Rattus norvegicus [23]): 0.557% | Injected (Rattus norvegicus [24]): 0.376% | Injected (Rattus norvegicus [25]): 0.752% | Injected (Rattus norvegicus [26]): 2.204% | Injected (Rattus norvegicus [27]): 2.249% | Injected (Rattus norvegicus [28]): 2.412% | Injected (Rattus norvegicus [29]): 0.133% | logP [30]: 3.3 | relative binding affinity (RBA) [31]: 22 | relative binding affinity (RBA) [32]: 0.589 | Injected (Rattus norvegicus [33]): 0.906% | NSB [34]: 1.04 | BSI [35]: 27
